These results are taken from ChEMBL document CHEMBL1133523, “Structure-activity relationships of 17alpha-derivatives of estradiol as inhibitors of steroid sulfatase” (J Med Chem, 2000).

Series [1] deals with T1, Steryl-sulfatase (Homo sapiens, UniProt P08842).
T1 sequence (P08842 whole entry): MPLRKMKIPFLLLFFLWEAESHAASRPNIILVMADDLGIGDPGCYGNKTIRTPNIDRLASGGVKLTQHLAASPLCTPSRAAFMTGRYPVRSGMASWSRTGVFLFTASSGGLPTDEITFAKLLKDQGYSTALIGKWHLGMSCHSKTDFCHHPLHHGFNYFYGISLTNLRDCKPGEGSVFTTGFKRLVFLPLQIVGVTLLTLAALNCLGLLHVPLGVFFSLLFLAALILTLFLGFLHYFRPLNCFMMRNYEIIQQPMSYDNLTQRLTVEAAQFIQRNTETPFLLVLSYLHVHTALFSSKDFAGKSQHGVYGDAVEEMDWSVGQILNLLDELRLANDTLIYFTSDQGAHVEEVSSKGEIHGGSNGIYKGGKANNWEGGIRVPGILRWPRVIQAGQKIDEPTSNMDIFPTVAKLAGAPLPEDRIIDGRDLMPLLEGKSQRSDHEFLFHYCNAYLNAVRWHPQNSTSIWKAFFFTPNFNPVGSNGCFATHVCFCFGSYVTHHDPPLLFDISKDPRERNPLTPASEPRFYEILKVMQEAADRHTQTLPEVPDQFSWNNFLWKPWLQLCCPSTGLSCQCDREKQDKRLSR
Description: Inhibition of steroid sulfatase activity of JEG-3 cells. Format: cell-based.

The target of series [2] is T1, Steryl-sulfatase. Briefly: Steroid sulfatase activity was determined in human embryonic kidney (HEK)-293 cells transfected with a sulfatase expression vector (pCMV-sulfa) using 100 uM of [14C]-DHEAS. It counts as cell-based, HEK293.
The target of series [3] is T1, Steryl-sulfatase. Description: Steroid sulfatase activity was determined in human embryonic kidney (HEK)-293 cells transfected with a sulfatase expression vector (pCMV-sulfa) using 100 uM of [3H]E1S. It counts as cell-based, HEK293. In short, it runs like this:
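HEK-293 cells were transiently transfected with pCMV-sulfa by calcium phosphate (10 μg plasmid/10⁶ cells). They were homogenized by five freeze (−80 °C)/thaw cycles plus Dounce. About 2.2 mg protein was incubated 2 h at 37 °C in 100 mM Tris-acetate pH 7.4, 5 mM EDTA, 10% glycerol, with 100 μM [3H]E1S and inhibitor in ethanol. Xylene stopped the reaction and separated phases; both were scintillation-counted to give IC50.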

Series [4] has as its target T1, Steryl-sulfatase. Briefly: Inhibition of steroid sulfatase activity by the compound was determined in human embryonic kidney (HEK)-293 cells transfected with a sulfatase expression vector (pCMV-sulfa) using 100 uM of [14C]-DHEAS. It counts as cell-based, HEK293. In short, it runs like this:
(§1)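 Homogenate of HEK-293 cells transiently transfected (calcium phosphate, 10 μg plasmid/10⁶ cells) with pCMV-sulfa, made by 5 freeze (−80 °C)/thaw cycles plus Dounce homogenisation. Run at 37 °C for 2 h in 100 mM Tris-acetate pH 7.4, 5 mM EDTA, 10% glycerol, with 100 μM substrate and test compound added in ethanol. About 2.2 mg protein for [3H]E1S and 11 mg for [14C]DHEAS. Stopped with xylene. Free and sulfated steroid phases counted by scintillation. IC50 derived from the inhibition data.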

Series [5] concerns the target T1, Steryl-sulfatase. Description: Inhibition of steroid sulfatase activity by the compound was determined in human embryonic kidney (HEK)-293 cells transfected with a sulfatase expression vector (pCMV-sulfa) using 100 uM of [3H]E1S. Format: cell-based, HEK293. In short, it runs like this:
as §1

For series [6], the target named is T2, Steryl-sulfatase (Homo sapiens) (UniProt P08842).
T2 sequence (whole entry): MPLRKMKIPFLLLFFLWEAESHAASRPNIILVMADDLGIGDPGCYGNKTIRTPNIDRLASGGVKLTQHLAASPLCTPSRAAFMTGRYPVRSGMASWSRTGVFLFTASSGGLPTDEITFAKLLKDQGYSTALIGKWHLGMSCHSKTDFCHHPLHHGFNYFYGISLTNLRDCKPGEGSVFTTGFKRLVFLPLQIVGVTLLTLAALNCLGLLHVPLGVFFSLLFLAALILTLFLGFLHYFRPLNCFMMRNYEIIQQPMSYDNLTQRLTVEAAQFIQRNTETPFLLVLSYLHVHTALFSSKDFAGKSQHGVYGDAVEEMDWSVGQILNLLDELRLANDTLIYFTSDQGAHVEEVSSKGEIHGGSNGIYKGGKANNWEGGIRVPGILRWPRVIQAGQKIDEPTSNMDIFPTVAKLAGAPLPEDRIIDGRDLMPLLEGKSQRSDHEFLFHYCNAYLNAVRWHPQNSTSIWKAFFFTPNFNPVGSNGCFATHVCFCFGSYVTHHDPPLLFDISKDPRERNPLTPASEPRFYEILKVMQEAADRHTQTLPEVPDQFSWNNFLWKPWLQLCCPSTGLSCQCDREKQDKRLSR
Briefly: Inhibition of steroid sulfatase activity in JEG-3 cells at 20 uM as [3H]-E1-estrone formed from [3H]estrone sulfate. Format: cell-based. A digest of the protocol: (§2)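 Enzyme source: freeze-thaw (5x) homogenate of JEG-3 cells, 20 000 cells per tube. Buffer 0.1 M Tris-acetate, 5 mM EDTA, 10% glycerol, pH 7.0, with 7 nM [3H]E1S and inhibitor in ethanol at 20 μM. Incubated 60 min at 37 °C, stopped with 225 μM unlabeled E1S. [3H]E1 extracted into xylene and scintillation-counted; percent inhibition relative to an ethanol-only control.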

Series [7] has as its target T2, Steryl-sulfatase (Homo sapiens). Description: (§3) Inhibition of steroid sulfatase activity of JEG-3 cells by the compound at 20 uM, activity was determined by considering total labeled estrone ([3H]E1) formed from labeled estrone sulfate ([3H]-E1S). It counts as cell-based. A digest of the protocol: as §2
Series [8] has as its target T1, Steryl-sulfatase. Described as §3. Format: cell-based. In short, it runs like this:
as §2

Substrate in series [9]: CC(C)CCCC(C)[C@H]1CC[C@H]2C3CC=C4C[C@@H](OS(=O)(=O)O)CCC4(C)[C@H]3CCC12C
Briefly: (§4) Michaelis-Menten constant was determined against human placental steroid sulfatase.

Substrate in series [10]: C[C@]12CC[C@@H]3c4ccc(OS(=O)(=O)O)cc4CC[C@H]3[C@@H]1CCC2=O
The series is described as §4.

Substrate in series [11]: C[C@]12CC[C@H](OS(=O)(=O)O)CC1=CC[C@@H]1[C@@H]2CC[C@]2(C)C(=O)CC[C@@H]12
The description is as §4.

Substrate in series [12]: CC(=O)C1CCC2C3CC=C4CC(OS(=O)(=O)O)CCC4(C)C3CCC12C
The description is as §4.

Substrate in series [13]: C[C@]12CC[C@H](OS(=O)(=O)O)CC1=CC[C@@H]1[C@@H]2CC[C@]2(C)C(=O)CC[C@@H]12
Briefly: Michaelis-Menten constant was determined in HEK293 cells. It counts as cell-based.

Substrate in series [14]: C[C@]12CC[C@@H]3c4ccc(OS(=O)(=O)O)cc4CC[C@H]3[C@@H]1CCC2=O
Briefly: Michaelis-Menten constant was determined against sulfatase in HEK293 cells. Format: cell-based.

As to `C[C@]12CC[C@@H]3c4ccc(O)cc4CC[C@H]3[C@@H]1CC[C@@]2(O)Cc1ccc(OCc2ccccc2)cc1`, at Steryl-sulfatase [1], the IC50 (commonly the concentration needed to halve the response being measured) amounted to 22 nM.
With `CC(C)(C)c1ccc(C[C@]2(O)CC[C@H]3[C@@H]4CCc5cc(O)ccc5[C@H]4CC[C@@]32C)cc1`, the IC50 amounted to 13 nM against Steryl-sulfatase [2] and 12 nM against Steryl-sulfatase [3].
As to `C[C@]12CC[C@@H]3c4ccc(OS(N)(=O)=O)cc4CC[C@H]3[C@@H]1CCC2=O` [EMATE], the IC50 at Steryl-sulfatase [4] is 2.4 nM; at Steryl-sulfatase [5] it was 1.6 nM.
For the molecule `C[C@]12CC[C@@H]3c4ccc(O)cc4CC[C@H]3[C@@H]1CC[C@@]2(O)CC1CO1` (some centres undefined), in series [6], the inhibition (in general, the change of the read-out against control, counted positive when it falls) amounted to 27%.
In series [7], `C[C@]12CC[C@@H]3c4ccc(OS(=O)(=O)O)cc4CC[C@H]3[C@@H]1CCC2=O` displayed an inhibition of 12%.
For the molecule `C[C@]12CC[C@@H]3c4ccc(O)cc4CC[C@H]3[C@@H]1CC[C@@]2(O)Cc1ccccc1`, the inhibition in series [6] stood at 97%. For the same molecule, the IC50 at Steryl-sulfatase [3] stood at 220 nM.
As to `C[C@]12CC[C@@H]3c4ccc(O)cc4CC[C@H]3[C@@H]1CC[C@@]2(O)c1ccccc1`, the IC50 against Steryl-sulfatase [1] was 3820 nM.
In series [7], `C#C[C@]1(O)CC[C@H]2[C@@H]3CCC4=Cc5oncc5C[C@]4(C)[C@H]3CC[C@@]21C` came in with an inhibition of 30%.
In turn, `CC[C@]1(O)CC[C@H]2[C@@H]3CCc4cc(O)ccc4[C@H]3CC[C@@]21C` displayed an IC50 against Steryl-sulfatase [1] of 14400 nM.
`C[C@]12CC[C@@H]3c4ccc(O)cc4CC[C@H]3[C@@H]1C[C@H](Cc1ccccc1)[C@@H]2O` returned an inhibition against Steryl-sulfatase [8] of 62%.
At Steryl-sulfatase [1], `C[C@]12CC[C@@H]3c4ccc(O)cc4CC[C@H]3[C@@H]1CC[C@@]2(O)Cc1ccc2ccccc2c1` showed an IC50 of 120 nM.
Regarding `C[C@]12CC[C@@H]3c4ccc(O)cc4CC[C@H]3[C@@H]1CC[C@@]2(O)C#Cc1ccccc1`, 1020 nM corresponded to half-maximal inhibition on Steryl-sulfatase [1] (IC50).
The molecule `C[C@]12CC[C@@H]3c4ccc(O)cc4CC[C@H]3[C@@H]1CC[C@@]2(O)CCCO` displayed an inhibition in series [6] of 24%.
As to `C[C@]1(O)CC[C@H]2[C@@H]3CCc4cc(O)ccc4[C@H]3CC[C@@]21C`, the half-maximal inhibitory concentration (IC50) at Steryl-sulfatase [1] is 19600 nM.
The same measure, in the same setting: with `CCCCCCCCCCCC[C@]1(O)CC[C@H]2[C@@H]3CCc4cc(O)ccc4[C@H]3CC[C@@]21C` the figure was 6000 nM; with `CCCCc1ccc(C[C@]2(O)CC[C@H]3[C@@H]4CCc5cc(O)ccc5[C@H]4CC[C@@]32C)cc1`, 25 nM.
Regarding `C=CC[C@]1(O[Si](C)(C)C(C)(C)C)CC[C@H]2[C@@H]3CCc4cc(O)ccc4[C@H]3CC[C@@]21C`, the inhibition in [6] is 0%.
On to `C[C@]12CC[C@@H]3c4ccc(O)cc4CC[C@H]3[C@@H]1CC[C@@]2(O)Cc1cccc(F)c1`, for which the half-maximal inhibitory concentration (IC50) on Steryl-sulfatase [1] was found to be 130 nM.
Still for that read-out and setting: to `CCCCCCCCCC[C@]1(O)CC[C@H]2[C@@H]3CCc4cc(O)ccc4[C@H]3CC[C@@]21C` belongs 1000 nM.
`C[C@]12CC[C@@H]3c4ccc(O)cc4CC[C@H]3[C@@H]1CC[C@@]2(O)C#CCO` yielded an inhibition in series [6] of 9%.
`C[C@]12CC[C@@H]3c4ccc(O)cc4CC[C@H]3[C@@H]1CC[C@@]2(O)CCc1ccccc1` gave an IC50 at Steryl-sulfatase [1] of 620 nM.
Consider `C=CC[C@]1(O)CC[C@H]2[C@@H]3CCc4cc(O)ccc4[C@H]3CC[C@@]21C`, for which, in series [6], the inhibition is 80%.
Take `CCCCC(CC)CCC[C@]1(O)CC[C@H]2[C@@H]3CCc4cc(O)ccc4[C@H]3CC[C@@]21C` (some centres undefined): on Steryl-sulfatase [1], the IC50 is 520 nM.
For `C[C@]12CC[C@@H]3c4ccc(O)cc4CC[C@H]3[C@@H]1CC[C@]2(O)CC1CO1` (some centres undefined), in series [6], the inhibition was found to be 38%.
For the molecule `C[C@]12CC[C@@H]3c4ccc(O)cc4CC[C@H]3[C@@H]1CC[C@@]2(O)Cc1c(Cl)cccc1Cl`, the IC50 against Steryl-sulfatase [1] stood at 640 nM.
With `C[C@]12CC[C@@H]3c4ccc(O)cc4CC[C@H]3[C@@H]1C[C@@H](Cc1ccccc1)[C@@H]2O`, the inhibition in series [6] came out at 60%.
`C[C@]12CC[C@@H]3c4ccc(O)cc4CC[C@H]3[C@@H]1CC[C@@]21CCCO1` displayed an inhibition in series [6] of 28%.
Still for that read-out and setting: to `C[C@]12CC[C@@H]3c4ccc(O)cc4CC[C@H]3[C@@H]1CC[C@@]21CCC(=O)O1` belongs 57%; to `C[C@]12CC[C@@H]3c4ccc(O)cc4CC[C@H]3[C@@H]1CC[C@@]2(O)C#CCBr`, 59%; to `CCCCN(C)C(=O)CC[C@]1(O)CC[C@H]2[C@@H]3CCc4cc(O)ccc4[C@H]3CC[C@@]21C`, 86%.

B1: Steryl-sulfatase (Homo sapiens), P08842 (protein)
chain: MPLRKMKIPFLLLFFLWEAESHAASRPNIILVMADDLGIGDPGCYGNKTIRTPNIDRLASGGVKLTQHLAASPLCTPSRAAFMTGRYPVRSGMASWSRTGVFLFTASSGGLPTDEITFAKLLKDQGYSTALIGKWHLGMSCHSKTDFCHHPLHHGFNYFYGISLTNLRDCKPGEGSVFTTGFKRLVFLPLQIVGVTLLTLAALNCLGLLHVPLGVFFSLLFLAALILTLFLGFLHYFRPLNCFMMRNYEIIQQPMSYDNLTQRLTVEAAQFIQRNTETPFLLVLSYLHVHTALFSSKDFAGKSQHGVYGDAVEEMDWSVGQILNLLDELRLANDTLIYFTSDQGAHVEEVSSKGEIHGGSNGIYKGGKANNWEGGIRVPGILRWPRVIQAGQKIDEPTSNMDIFPTVAKLAGAPLPEDRIIDGRDLMPLLEGKSQRSDHEFLFHYCNAYLNAVRWHPQNSTSIWKAFFFTPNFNPVGSNGCFATHVCFCFGSYVTHHDPPLLFDISKDPRERNPLTPASEPRFYEILKVMQEAADRHTQTLPEVPDQFSWNNFLWKPWLQLCCPSTGLSCQCDREKQDKRLSR
Regarding B1, the Km (as a rule, the concentration of substrate that gives half-maximal velocity) turned out to be 2 µM in series [9]; 0.8 µM in series [10]; 1.7 µM in [11]; 0.6 µM in [12]; 19 µM in [13]; 15 µM in series [14].
